The values below come from ChEMBL document CHEMBL4334446, “Evaluating the effects of fluorine on biological properties and metabolic stability of some antitubulin 3-substituted 7-phenyl-pyrroloquinolinones” (Eur J Med Chem, 2019).

One data set addresses Tubulin (Bos taurus, UniProt Q6B856+Q862L2+Q862F3). The data set can be described thus: Inhibition of bovine brain tubulin polymerization preincubated for 15 mins followed by GTP addition and measured for 20 mins by turbidimetry-based spectrophotometric method. Put shortly:
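Bovine brain tubulin (10 µM) was preincubated with varying compound concentrations in 0.8 M monosodium glutamate, pH 6.6, for 15 min at 30 °C, then cooled to 0 °C. GTP was added to 0.4 mM final and the mix warmed to 30 °C. Turbidity was followed at 350 nm. IC50 = concentration inhibiting extent of assembly 50% after 20 min.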

A further data set concerns HT-29. The data set can be described thus: Growth inhibition of human HT-29 cells incubated for 72 hrs by MTT assay. Particulars: HT-29, 72 h. The format is functional. (Tetrazolium assays rely on reduction of a dye to a coloured formazan, in cell work by metabolically active cells.)
For another data set, the system named is MCF7. Nature of the data set: Growth inhibition of human MCF7 cells incubated for 72 hrs by MTT assay. Particulars: MCF7, 72 h. The format is functional.
Data set [1] can be described thus: Selectivity ratio of GI50 for human PBL cells to GI50 for human Jurkat cells incubated for 72 hrs by MTT assay. Put shortly:
(§1)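 Leukemia cells (CEM, DND-41, Jurkat) were grown in RPMI-1640 at 8×10³ cells/well and left 18 h. Donor PBL were gradient-separated, held overnight in RPMI-1640/10% FBS, and non-adherent cells set at 5×10^5 cells/mL without PHA (resting). Both were exposed 72 h to graded concentrations, read by MTT. The ratio is PBL GI50 over leukemia GI50.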

For a further data set, the system named is Jurkat. Nature of the data set: Growth inhibition of human Jurkat cells incubated for 72 hrs by MTT assay. The format is functional. Put shortly: (§2)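 Leukemia lines were grown in RPMI-1640; the CEM^Vbl-100 medium also contained 100 ng/mL vinblastine. Cells were seeded at 8 × 10³ per well and left 18 h at 37 °C, 5% CO2. Medium was then replaced with fresh medium holding graded compound concentrations (DMSO stocks), in triplicate, for 72 h. Viability was read by MTT, and GI50 = concentration inhibiting proliferation 50%.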

Data set [2] can be described thus: Growth inhibition of human PBL cells incubated for 72 hrs by MTT assay. To be noted: PBL cells (peripheral blood lymphocytes). The format is cell-based. Put shortly:
(§3)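 PBL from healthy donors were isolated on a Lymphoprep gradient, held overnight in RPMI-1640 with 10% FBS, and the non-adherent cells resuspended at 5 × 10^5 cells/mL. Proliferating cultures got 2.5 µg/mL PHA; resting cultures got none. Compound was added at several concentrations for 72 h and viability read by MTT. GI50 reported as mean ± SEM of three experiments.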

Another data set has as its system RS4-11. The data set can be described thus: Growth inhibition of human RS4:11 cells incubated for 72 hrs by MTT assay. The format is functional. To be noted: RS4-11, 72 h. Put shortly: as §2
The next data set deals with MDA-MB-468. Nature of the data set: Growth inhibition of human MDA-MB-468 cells incubated for 72 hrs by MTT assay. To be noted: MDA-MB-468, 72 h. The format is functional.
For data set [3], the system named is B16-BL6. The data set can be described thus: Antitumour activity against mouse B16-BL6 cells allografted in C57BL/6 mouse assessed as reduction in tumor mass at 3 mg/kg, ip administrated every other day relative to control. Format: functional. Put shortly:
(§4)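 Male C57BL/6 mice (six weeks old) got 2.5×10^5 BL6-B16 murine melanoma cells s.c. in the dorsolateral flank, in PBS. Once tumors were measurable (about 100 mm³), mice were randomized and given drug i.p. every other day in 50 µL DMSO. Vehicle (DMSO) group served as control. Tumor volume = (D × d²)/2; tumor weight taken at end. 5 animals per group, mean ± SEM.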

In the next data set the test system is HL-60. Nature of the data set: Growth inhibition of human HL60 cells incubated for 72 hrs by MTT assay. Format: functional. To be noted: HL-60, 72 h. Put shortly: as §2
A short description of data set [4]: Metabolic stability in human liver microsomes assessed as parent compound decline at 10 uM incubated for 60 mins in presence of NADPH by HPLC analysis. Format: ADME, Microsome. To be noted: read-out: Drug degradation. Put shortly: (§5)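 Compound (10 µM) was incubated 0 or 60 min at 37 °C with pooled HLMs (1 mg/mL), with or without 1 mM NADPH, or in buffer only (0.1 M KH2PO4 pH 7.4). Reactions were stopped with ice-cold acetonitrile. Remaining parent was measured by HPLC-fluorescence relative to 0 min; mean ± SD, n = 3.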
(In general: Liver microsomes are a subcellular fraction often used to study metabolism.)

Data set [5] can be described thus: Selectivity ratio of GI50 for PHA-stimulated human PBL cells to GI50 for human DND41 cells incubated for 72 hrs by MTT assay. Put shortly:
(§6)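 Leukemia cells (CEM, DND-41, Jurkat) were grown in RPMI-1640 at 8×10³ cells/well and left 18 h. Donor PBL were gradient-separated, held overnight, and non-adherent cells set at 5×10^5 cells/mL with 2.5 µg/mL PHA. Both were exposed 72 h at 37 °C to graded compound concentrations, read by MTT. The ratio is PBL GI50 over leukemia GI50.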

Data set [6] in a line: Toxicity in C57BL/6 mouse allografted with mouse B16-BL6 cells assessed as change in body weight at 3 to 7.5 mg/kg, ip administrated every other day. To be noted: in vivo. Format: organism-based. Put shortly: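 Male six-week-old C57BL/6 mice were given BL6-B16 murine melanoma cells subcutaneously in the dorsolateral flank in PBS. Once tumours reached about 100 mm³, mice were randomised and dosed intraperitoneally every other day with 3.0 or 7.5 mg/kg in DMSO, or vehicle alone. Body weight change was followed; 5 animals per group, mean ± SEM.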

The subject of another data set is MDA-MB-231. The data set can be described thus: Growth inhibition of human MDA-MB-231 cells incubated for 72 hrs by MTT assay. Format: functional. To be noted: MDA-MB-231, 72 h.
The nature of data set [7]: Selectivity ratio of GI50 for human PBL cells to GI50 for human CEM cells incubated for 72 hrs by MTT assay. The format is functional. Put shortly:
as §1

Data set [8] can be described thus: Metabolic stability in human liver microsomes assessed as parent compound decline at 10 uM incubated for 60 mins in absence of NADPH by HPLC analysis. Format: ADME, Microsome. To be noted: read-out: Drug degradation. Put shortly: as §5
Data set [9] in a line: Growth inhibition of human DND41 cells incubated for 72 hrs by MTT assay. Format: functional. To be noted: DND41, 72 h. Put shortly:
as §2

The test system of a further data set is HeLa. Nature of the data set: Growth inhibition of human HeLa cells incubated for 72 hrs by MTT assay. The format is functional.
Data set [10] is described as follows: Selectivity ratio of GI50 for human PBL cells to GI50 for human DND41 cells incubated for 72 hrs by MTT assay. Put shortly:
as §1

A short description of data set [11]: Growth inhibition of multidrug-resistant human CEM/VBL100 cells incubated for 72 hrs by MTT assay. Format: functional. To be noted: CEM/VBL100, 72 h. Put shortly: as §2
A further data set concerns CCRF-CEM. The data set can be described thus: Growth inhibition of human CEM cells incubated for 72 hrs by MTT assay. The format is functional. Put shortly:
as §2

The nature of data set [12]: Selectivity ratio of GI50 for PHA-stimulated human PBL cells to GI50 for human CEM cells incubated for 72 hrs by MTT assay. Put shortly:
as §6

Data set [13] has as its system B16-BL6. Nature of the data set: Growth inhibition of mouse B16-BL6 cells incubated for 72 hrs by MTT assay. To be noted: B16-BL6, 72 h. The format is functional.
Data set [14] relates to B16-BL6. Nature of the data set: Antitumour activity against mouse B16-BL6 cells allografted in C57BL/6 mouse assessed as reduction in tumor mass at 7.5 mg/kg, ip administrated every other day relative to control. The format is functional. Put shortly: as §4
Data set [15] is described as follows: Selectivity ratio of GI50 for PHA-stimulated human PBL cells to GI50 for human Jurkat cells incubated for 72 hrs by MTT assay. Put shortly: as §6
Data set [16] is described as follows: Growth inhibition of PHA-stimulated human PBL cells incubated for 72 hrs by MTT assay. Format: cell-based. To be noted: PHA-stimulated PBL cells (peripheral blood lymphocytes). Put shortly: as §3
The target in the next data set is Tubulin (Bos taurus) (UniProt Q6B856+Q862L2+Q862F3). The data set can be described thus: Inhibition of [3H]colchicine binding to bovine brain tubulin at 5 uM relative to control. Put shortly:
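Bovine brain tubulin at 1 µM was incubated with 5 µM [3H]colchicine and the test compound at 5 µM. Inhibition of colchicine binding was measured relative to a control.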

Data set [17] relates to B16-BL6. The data set can be described thus: Antitumour activity against mouse B16-BL6 cells allografted in C57BL/6 mouse assessed as reduction in tumor mass at 30 mg/kg, ip administrated every other day relative to control. The format is functional. Put shortly:
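Six-week-old male C57BL/6 mice received BL6-B16 murine melanoma cells subcutaneously in the dorsolateral flank, suspended in PBS. Once tumors reached about 100 mm³, the mice were randomised and dosed intraperitoneally every other day, with the drug dissolved in DMSO; controls received DMSO vehicle. Tumors were measured in two dimensions, V=(D x d²)/2, and weighed at the end. Five mice per group; mean ± SEM.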

By IC50 is commonly meant the point on the concentration scale where inhibition reaches its midpoint. High values mean weaker potency in that assay, low ones greater potency in that assay. The GI50 is the concentration that inhibits growth by half. For orientation: inhibition in vivo means the relative decrease from the control value, in per cent. For orientation: inhibition means the share of the control response that was lost under treatment. High values mean a strong effect, low ones a weak effect. `O=C(c1ccccc1)n1ccc2c3c(=O)cc(-c4cccc(F)c4)[nH]c3ccc21` displayed an IC50 against Tubulin of 380 nM. For the same molecule, the GI50 with HT-29 was determined as 402 nM; in the data set on MCF7, 103 nM; with Jurkat, 32.4 nM; with RS4-11, 56 nM; with MDA-MB-468 it was 871 nM; in the data set on HL-60 it was 15.1 nM. Besides, the GI50 in the data set on MDA-MB-231 is 454 nM; in [9], 10.2 nM; in the data set on HeLa it was 13.3 nM; in data set [11], 36 nM; in the data set with CCRF-CEM it was 44 nM; in the data set with B16-BL6 [13], 18 nM. The RatioGI50 in [1], in data set [5], in [7], in data set [10], in data set [12] and in data set [15] was 10000 - 30000 each time. Also, the GI50 at 72 h in data set [2] came to 45600 nM; in [16], 17600 nM. The inhibition in vivo at 3 mg/kg with B16-BL6 [3] worked out at 16.7%. In addition, the metabolised at 1 h, 10 µM in [4] and in data set [8] was 20% each time. Further, the Activity result in data set [6] is on record as “Non-Toxic”. Also, the inhibition in vivo at 7.5 mg/kg in the data set on B16-BL6 [14] was 58.4%. The molecule further showed an inhibition on Tubulin (Bos taurus) of 70%.

Take `COc1ccc(/C=C\c2cc(OC)c(OC)c(OC)c2)cc1OP(=O)(O)O` [FOSBRETABULIN DISODIUM]: the inhibition in vivo at 30 mg/kg in the data set on B16-BL6 [17] turned out to be 31.3%.
